Screening results (PubChem BioAssay)
Autophagy mod: autophagy modulators in MEF cells, primary screen, imaging, high-content, MEF GFP-LC3 | MEF GFP-LC3 puncta imaging; test concentration mostly 10 µM | actives 0.98% (n = 190,000) | calls only at 10 µM (by protocol);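 active = percentage of spot-positive cells more than 3 SD above its plate mean, without a fluorescence outlier flag or 80% toxicity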
CHOP inhibitor: inhibitors of CHOP promoter induction, primary screen, cell-based, unfolded protein response, luciferase reporter; CHO-K1 CHOP-promoter luciferase, tunicamycin-induced, 15-18 h; inhibition, % at 10 µM; actives 3.8% (n = 220,000); AID 2732, 2010;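 active = compounds that reduced the stress-induced luciferase reporter signal by more than about 70% of percent inhibition, limit read from the data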
Dynein transport: inhibitors of GR-EGFP nuclear translocation, primary screen, dynein cargo transport inhibitor project, imaging, high-content, 3617.4 mouse cells; test concentration mostly 20 µM; stimulated with dexamethasone, 1 µM; hits give low values; z-score, hits read low; actives 0.47% (n = 220,000); AID 1381, 2008;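 active = plate z-score of nuclear minus cytoplasmic receptor signal below a set negative limit, without overly bright fluorescence or cell loss, cut at about -3.5 in these data, passing the limit was not always enough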;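 note: z-score of nuclear minus cytoplasmic ring GR-EGFP intensity difference per well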
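Buffer or medium: tet-free, stripped-serum medium; Also added: dexamethasone, 1.0 µM final; Technique: high-content fluorescence imaging after fixation; Times: 48 h induction, 1 h compound, 30 min dex at 37 °C; Read-out: per-cell GR-EGFP intensity, nucleus versus surrounding cytoplasmic ring, well-averaged.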
MT stabilizer: microtubule stabilizers in HeLa cells, primary screen, imaging, high-content imaging; actives 0.83% (n = 200,000); AID 2205, 2009; % tubulin-high responders, % at 10 µM; HeLa tubulin immunostaining HCS, 24 h; share of cells brighter than vehicle mean+2SD;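 active = plate Z-score above 3 for both tubulin-high and condensed-nucleus cell shares, with cell loss under 80%, at 10 µM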;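 note: anti alpha tubulin signal scored within the nucleus-defined area of each cell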
bCat nuc transl: modulators of beta-catenin nuclear translocation, primary screen, imaging, HeLa cells, immunofluorescence, high-content | nuclear translocation activity, % at 5 µM | actives 0.3% (n = 190,000);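 active = nuclear translocation activity above 50% at 5 µM, with a well cell count of 50 or more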;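 note: per-cell ratio of nuclear to cytoplasmic median beta-catenin stain intensity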
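assay system = human HeLa cells, endogenous beta-catenin | times = compound treatment 24 h, 37°C, 5% CO2 | detection = Anti-beta-catenin immunofluorescence on PFA-fixed, Triton-permeabilized cells, DAPI nuclei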
L major viab: Leishmania major promastigote growth inhibition, primary screen | inhibition, % at 10 µM | Leishmania major promastigotes, resazurin fluorescence viability | actives 9% (n = 200,000) | AID 1063, 2008; in the data active = inhibition above about 50%;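 note: promastigotes grown with compound for 44 hours at 28 °C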
Numbers stand for hits; - = inactive; . = not tested or not shown; + = active, no number. Sampled rows, rich in hits. Any-hit rate of the full collection: about 12%.

SMILES | Autophagy mod | CHOP inhibitor | Dynein transport | MT stabilizer | bCat nuc transl | L major viab
Cc1ccc2nc(Cl)c(C3CC(c4cccs4)=NN3C(=O)CCCC(=O)O)cc2c1 (centres undefined) | - | - | - | - | - | 57
CCOc1cc(/C=N/Nc2nc(-c3cccc(S(=O)(=O)N4CCCC4)c3)cs2)ccc1O | - | - | - | - | - | 93
COc1c(C)cc(C(=O)C2CCCN(C(=O)c3cccc(F)c3)C2)cc1C (centres undefined) | - | - | - | - | - | -
CC(=O)c1cccc(NC(=O)C(OC(=O)c2cccc(S(=O)(=O)N(C)c3ccccc3)c2)c2ccccc2)c1 (centres undefined) | - | - | - | - | - | 96
COc1cc(NC(=O)c2cccc(Cl)c2)c(OC)cc1NC(=O)CN1CCOCC1 | - | - | - | - | - | 85
CC(C)(C)NCCCCOc1ccc(F)cc1 | - | - | - | - | - | 99.5
COc1cccc(/C=N/Nc2ncnc3scc(-c4ccccc4)c23)c1OC | - | 71.1 | - | - | . | -
CC(C)Oc1cccc(C(=O)C2CCCN(Cc3cccn3-c3ccccn3)C2)c1 (centres undefined) | - | - | - | - | - | 98
Cc1cccc(NC(=O)c2csnn2)n1 | - | - | - | - | - | -
c1ccc2[nH]c3cc4ncnc4cc3nc2c1 | - | - | - | - | . | 98.6
COCCn1c(=NC(=O)c2cc(-c3cccs3)nc3ccccc23)sc2cc(S(N)(=O)=O)ccc21 | - | - | - | - | - | -
O=C(NC1CCCC1)c1n[nH]c2ccccc12 | - | - | - | - | - | -
COc1cccc(NC(=O)N2CCN(S(C)(=O)=O)CC2)c1 | - | - | - | - | - | -
Cc1cc(C)nc(N/N=C/C2=C(O)CC(c3ccc(F)cc3)CC2=O)n1 (centres undefined) | . | 75 | - | . | - | .
CC(CN1CCCCC1)NC(=O)c1cc(-c2ccccn2)nc2ccc(Cl)cc12 (centres undefined) | - | - | - | - | - | -
CN(C)S(=O)(=O)c1ccc(Cl)c(NC(=O)CN2CCCCCC2)c1 | - | - | - | - | - | -
N#Cc1c(NC(=O)CSc2ncn[nH]2)sc2c1CCCCC2 | - | 91.3 | - | - | . | -
CCc1nc(NC(=O)NS(=O)(=O)c2ccccc2C(=O)OC)nc(OC)n1 | - | - | - | - | - | -
Cc1cccn2cc(-c3cccc(NC(=O)c4cccs4)c3)nc12 | - | - | - | - | - | -
CCCCn1c(=NC(=O)c2ccco2)c(C(=O)OCC)cc2c(=O)n3ccccc3nc21 | - | - | - | - | - | 50.8
Cc1cccc(C(=O)Nc2nnc(COc3ccccc3)s2)c1 | + | - | - | - | - | -
CC(c1nnnn1C1CCCCC1)N(Cc1ccccc1)Cc1cccnc1 (centres undefined) | - | - | - | - | - | 92
CN(C)C(CNc1ncnc2sc3c(c12)CCCC3)c1ccco1 (centres undefined) | - | - | - | - | - | -
CC(C)N1CCC(N2CCN(CCCc3ccccc3)CC2CCO)CC1 (centres undefined) | - | - | - | - | - | -
OC1CCCN(Cc2ccccc2)C1 (centres undefined) | - | - | - | - | . | -
SMILES | Autophagy mod | CHOP inhibitor | Dynein transport | MT stabilizer | bCat nuc transl | L major viab
Cc1cc(CSc2ccccc2)ccc1NC(=O)c1ccc(CN2CCOCC2)cc1 | - | - | - | - | - | 62.9
c1ccc(-n2cc(CNCCc3cscn3)c(-c3ccc4c(c3)OCO4)n2)cc1 | - | - | - | - | - | -
Cn1c(=O)c2nnn(/N=C(\c3ccccc3)C3CC3)c2n(C)c1=O | - | - | - | - | - | 76.3
CCOC(=O)c1c(C)[nH]c(N=Nc2cccc(C)c2)c1C | - | 71.1 | - | - | - | -
O=C(Cn1cnc([N+](=O)[O-])n1)N/N=C/c1ccc(O)cc1O | - | - | - | - | - | -
CCOC(=O)N1CCC(NC(=O)c2ccccc2C(=O)O)CC1 | . | - | - | . | - | .
COc1ccc(NS(=O)(=O)c2ccc3nc(COc4ccc5ccccc5c4)[nH]c3c2)cc1 | - | - | - | - | - | -
O=C(CSc1nnc(COc2ccccc2F)n1-c1ccccc1)NC1CCS(=O)(=O)C1 (centres undefined) | - | - | - | - | . | 69.9
Cc1ccc(C)c(OCC(O)CN2CCC(CN3C(=O)c4cccc5cccc(c45)C3=O)CC2)c1 (centres undefined) | - | 76 | - | - | . | 100
Cc1onc(-c2ccccc2)c1C(=O)Nc1nc2c(s1)CCCC2 | - | - | - | 19 | - | -
CCCc1c(O)c2ccccc2n(-c2ccccc2)c1=O | - | - | - | - | . | -
Cc1nn(C(=O)CCCC(=O)n2nc(C)c(Cl)c2C)c(C)c1Cl | - | . | - | - | . | -
CC(NC(=O)CCl)c1ccccc1Br (centres undefined) | . | - | - | . | - | .
Cc1ccc(N2C(=O)CC(NNc3nc4ccccc4s3)C2=O)cc1C (centres undefined) | - | - | - | - | - | 56
COc1cc(COCC(O)CN2CCN(Cc3ccccc3)CC2)cc(OC)c1OC (centres undefined) | - | - | - | - | - | 88
COc1ccc(C(C(=O)NC(C)(C)C)N(Cc2ccc(C)cc2)C(=O)CCC(=O)Nc2cc(C)on2)cc1 (centres undefined) | - | - | - | - | - | 94.4
NC(=O)C1CCN(C(=O)/C=C/c2ccco2)CC1 | - | - | - | - | . | -
Cc1nc(S(=O)(=O)Cc2ccccc2Cl)nc2c1CCC2 | - | - | - | - | - | -
OCCNc1nc(Nc2ccccc2)nc2ccccc12 | - | - | - | - | - | 100
Cc1ccc(-c2csc(NC(=O)c3ccc4c(=O)n5c(nc4c3)CCCCC5)n2)cc1 | - | - | - | - | - | -
CCOC(=O)C1CCCN(S(=O)(=O)c2ccc(OC)c3ccccc23)C1 (centres undefined) | - | - | - | 11 | . | -
COc1cc(NC(=O)C23CC4CC(C2)CC(n2cnc([N+](=O)[O-])n2)(C4)C3)cc(OC)c1 | - | - | - | - | - | 76
Cc1cccc(OCCCC(=O)Nc2ccc(Br)cc2)c1 | - | 84.4 | - | - | - | -
CCN(CC)c1ccc2cc(C(C)=O)c(=O)oc2c1 | - | - | - | - | - | -
CC[n+]1ccc(C(=O)NCc2ccccc2)cc1 | - | - | - | - | - | -
COC(=O)c1cccc(Oc2nc(N3CCOCC3)nc(N3CCOCC3)n2)c1 | - | . | - | - | . | -
C=CCCc1ccc(C#N)c(SCc2c(C(=O)OCC)c3cc(OC(C)=O)c(Br)cc3n2C)n1 | - | 72 | - | - | - | 64
